The subject of data set [1] is MDA-MB-231, OVCAR3, and U87MG cell lines. The experiment in a line: Cell viability MTT assay, three tumor cell lines stated together. The format is cell-based, human. The conditions noted are these: maximum / at the highest dose. The essentials:
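MTT viability assay. Cells at 5 × 10^3 per well, kept at 37 °C, 5% CO2 with 10% FBS: MDA-MB-231 in L-15, OVCAR3 and 293T in DMEM, U87MG in MEM. Test compound from 3 pM to 1.6 nM for 24 h, six replicates. MTT (5 mg/mL stock) added for 4 h, medium replaced with DMSO, absorbance read at 490 nm.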
On the technique in general: Tetrazolium assays rely on reduction of a dye to a coloured formazan, in cell work by metabolically active cells.

Another data set concerns U87MG cells. The experiment in a line: Apoptosis study, Annexin V-FITC/PI flow cytometry. The format is cell-based, human. The conditions noted are these: 24 h. The essentials:
(§1)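 Annexin V-FITC/PI apoptosis assay. Media: MDA-MB-231 in L-15, OVCAR3 in DMEM, U87MG in MEM; all with 10% FBS, 37 °C, 5% CO2. Cells in 6-well plates got 200 μL of 1 mg/mL test compound for 24 h, then two PBS (pH 7.4) washes. Binding buffer, propidium iodide and Annexin V-FITC were added before flow cytometry. Q2 was early apoptotic and Q4 late apoptotic; Q2+Q4 was taken as […].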
(A flow cytometer gives signals particle by particle.)

Another data set deals with OVCAR3 cells. The experiment in a line: Apoptosis study, Annexin V-FITC/PI flow cytometry. As to conditions: OVCAR3, 24 h. The format is cell-based, human. The essentials:
as §1

Another data set relates to MDA-MB-231 cells. The experiment in a line: Apoptosis study, Annexin V-FITC/PI flow cytometry. The format is cell-based, human. As to conditions: MDA-MB-231, 24 h. Summed up:
as §1

The subject of the next data set is MDA-MB-231 tumor. The experiment in a line: In vivo antitumor activity. Details: species or system mice. As to conditions: three i.v. injections every other day, 6 mg/kg PTX equivalent. Summed up:
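Female BALB/c nude mice were fed a folate-deficient diet for 6 days, then given MDA-MB-231 cells at the right axillary fossa. Treatment began at tumor volumes of 80–150 mm3, n = 5 per group, with a PBS (pH 7.4) control. Dosing was 6 mg/kg PTX equivalent by tail vein, three injections every other day. Tumor volume was measured every other day. Excised tumors were assayed for CD46 protein.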

The nature of data set [2]: Toxicity in the therapy study: body weight and histopathology. The format is in vivo, mice. Summed up: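 Female nude mice bearing MDA-MB-231 tumors, n = 5 per group with a PBS (pH 7.4) control. They received 6 mg/kg PTX equivalent i.v. by tail vein, three doses every other day. Body weight was recorded every other day. Liver and kidneys were excised for pathology.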

The results in this text go back to paper PMC5858514 (Theranostics, 2018).

Turning to `CC(=O)O[C@H]1C(=O)[C@@]2(C)[C@H]([C@H](OC(=O)c3ccccc3)[C@]3(O)C[C@H](OC(=O)[C@H](O)[C@@H](NC(=O)c4ccccc4)c4ccccc4)C(C)=C1C3(C)C)[C@]1(OC(C)=O)CO[C@@H]1C[C@@H]2O` [PTX, paclitaxel], the cell inhibition ratio in data set [1] was found to be 63%. For the same molecule, the “cells undergoing early apoptosis (Q2)” value in the data set with U87MG cells is 29.8%; with OVCAR3 cells, 21.8%; in the data set with MDA-MB-231 cells it was 33.8%. For the same molecule, the “late apoptotic cells (Q4)” value in the data set on U87MG cells stood at 3.1%; in the data set with OVCAR3 cells, 2.5%; with MDA-MB-231 cells it was 1.3%. Besides, in the data set with MDA-MB-231 tumor, the tumor volume inhibition came to 41.04%. In data set [2] (after treatment, compared with control group), the “histopathological examination (H&E) of liver and kidneys / major organs” value is given as “no distinct pathologic changes”. In addition, the body weight loss in data set [2] (day 21 post initial treatment, 6 mg/kg i.v. x3) was found to be 0.65 ± 0.02 g. For the same molecule, the “change in body weight” value in data set [2] (over the study period, 6 mg/kg PTX equivalent i.v. x3) is recorded as “significant decrease”.
